# MrgX1 PAM – positive allosteric modulators of MrgX1, primary screen, HEK293 cells, Fluo-4 calcium flux; FDSS; stronger effect = higher value; B-score at 10 µM; 310,000 tested, 0.63% active;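 active = plate-corrected calcium response at least 3 library SD above typical, normal starting fluorescence, not activating the receptor alone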;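 also: compound read alongside a low EC10 to EC30 dose of BAM8-22 agonist; peak minus trough fluorescence over baseline measured at the second addition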
# RGS4 inh – RGS4 inhibitors, primary screen, cell-based, HEK293 M3R inducible RGS4, calcium flux | Regulator of G-protein signaling 4 (Homo sapiens), P49798 | 310,000 tested, 0.45% active | B-score at 10 µM | Fluo-4 calcium flux; stronger effect = higher value; triggered by carbachol at its EC20 | AID 463165, 2010;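 active = B-score, a plate-corrected calcium signal, over three deviations above library mean, with baseline fluorescence within five deviations of library mean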;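 also: RGS4 expression induced by doxycycline in cells with stable M3 receptor; B-score is computed from the integrated fluorescence ratio over baseline after carbachol; higher B-score means a larger calcium signal and so more RGS4 inhibition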
# Target sequence (P49798 whole entry, looked up): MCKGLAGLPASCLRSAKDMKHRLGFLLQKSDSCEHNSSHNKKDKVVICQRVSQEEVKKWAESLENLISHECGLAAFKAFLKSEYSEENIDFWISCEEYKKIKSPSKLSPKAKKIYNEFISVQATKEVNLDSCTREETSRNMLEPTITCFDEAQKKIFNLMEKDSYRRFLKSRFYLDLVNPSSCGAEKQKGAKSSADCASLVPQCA
# RGS4 pot – RGS4 potentiators or activators, primary screen, cell-based, HEK293 M3R inducible RGS4, calcium flux. B-score at 10 µM. AID 463111, 2010. carbachol calcium flux Fluo4; stronger effect = lower value. 310,000 tested, 0.92% active;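 active = B-score of the integrated calcium signal more than 4 SD below the library mean, with starting fluorescence not abnormally high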;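 also: negative B-score means reduced calcium response which marks RGS4 activation or potentiation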
#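 Also added: carbachol at ECmax as muscarinic agonist stimulus; Assay system: HEK293 cells with stable M3R and inducible RGS4; Timing: overnight RGS4 induction, 30 min dye load 37 °C, 20 min compound RT; Measured by: Fluo4-AM (2 µM) calcium-flux fluorescence, kinetic read.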
# MrgX1 agonist – agonists of human MrgX1 receptor, primary screen, HEK293 cells, Fluo-4 calcium flux | AID 588627, 2011 | Fluo-4 calcium fluorescence, agonist mode; stronger effect = higher value | 310,000 tested, 0.44% active | B-score at 10 µM;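 active = calcium response B-score plate-corrected fluorescence ratio at least 3 library SD, with starting fluorescence B-score inside 5 SD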
#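 Material: MrgX1-expressing HEK293 cells / Dosing: compound as first of three additions / Incubation: overnight seeding, then 1 h dark dye loading / Signal: Fluo-4 NW calcium fluorescence / Evaluation: B-scored fluorescence response ratio / Benchmarks: positive and negative control wells on each plate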
# MrgX1 antag – antagonists of human MrgX1 receptor, primary screen, HEK293 cells, Fluo-4 calcium flux. Mas-related G-protein coupled receptor member X1 (Homo sapiens), Q96LB2. BAM8-22 antagonism; stronger effect = lower value. B-score at 10 µM. 310,000 tested, 1.3% active. AID 588676, 2011;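 active = calcium-response B-score plate-corrected more than 3 library SD below zero, starting fluorescence within 5 deviations, no agonist response on first addition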;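 also: peak minus trough fluorescence over baseline after final BAM8-22 challenge near maximal dose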
# The depositor's hits bear a star; i = inactive. Hits are enriched below; roughly 3.5% of the tested compounds scored in any of these assays.
SMILES,MrgX1 PAM,RGS4 inh,RGS4 pot,MrgX1 agonist,MrgX1 antag
CCOc1cc(/C=N\NC(=O)Cn2nnc3ccccc32)ccc1O,i,i,i,i,i
COc1cccc(-c2cc3c(-n4cccc4)ncnc3o2)c1,i,i,-7.1*,i,i
N=C1/C(=C\c2ccc(SCc3ccccc3)o2)C(=O)N=C2SC=NN12,8.7*,i,i,i,i
Cn1c(=O)nc2n(Cc3ccccc3)c3cccc(Cl)c3cc-2c1=O,i,i,-9.4*,i,i
O=C(NC1CCN(C(=O)Nc2ccccc2Cl)CC1)c1ccccc1,i,i,i,i,i
CC(=O)Nc1ccc(NC(=O)Nc2ccc3c(c2)N(C)C(=O)CS3)cc1,i,i,i,i,i
COc1ccccc1N/C=C/c1onc(C)c1[N+](=O)[O-],i,i,i,i,-6.5*
C=C(C)c1cccc(C(C)(C)NC(=O)NNC(=O)c2ccccc2O)c1,i,i,i,i,i
O=C(COC(=O)C12CC3CC(CC(C3)C1)C2)Nc1ccc([N+](=O)[O-])cc1Cl,i,i,i,i,-6.6*
COc1ccc(OC)c(CNc2ncc(-c3cccc([N+](=O)[O-])c3)n2C)c1,i,i,-7*,i,i
CCN(CC)c1ccc(/C=C(/C#N)C(=O)NCc2ccccc2)o1,7*,i,i,i,i
CCn1c(COc2ccc(C(C)C)cc2)nnc1SCC(=O)Nc1nccs1,i,i,i,i,-7.6*
Cc1nn(C)cc1C1C2=C(CC(C)(C)CC2=O)N(c2ccccc2)C2=C1C(=O)CC(C)(C)C2,i,i,i,i,i
CCCN(CC(=O)Nc1ccc(Cl)cc1Cl)C(=O)c1ccc(=O)[nH]c1,i,i,i,i,i
CCC(NC(=S)NCc1ccc(F)cc1)c1ccccc1 (centres undefined),i,i,i,i,-5.7*
O=C(N/N=C/c1cc(Br)c(O)c(Br)c1)c1cc2c(ccc3ccccc32)o1,i,i,-7.3*,i,i
N#Cc1ccsc1NC(=O)c1cccc([N+](=O)[O-])c1,i,i,i,i,i
Cc1cc(=O)oc2cc(OCC(=O)OCC(=O)Nc3c(C)n(C)n(-c4ccccc4)c3=O)ccc12,i,i,i,i,-8.8*
O=C(NCCc1ccccc1)c1ccc2c(=O)[nH]c3c(C(=O)NCC4CCCO4)sc(=S)n3c2c1 (centres undefined),i,i,i,i,i
CCCCCCCCNC(=O)c1ccc(C)cc1,i,i,i,32*,i
O=c1/c(=C\c2ccc(O)cc2)sc2n1C(c1ccccc1)C(c1ccccc1)=NN=2 (centres undefined),13*,i,i,i,i
COc1ccc(C(=O)Nc2ccccc2C(=O)N/N=C/c2ccco2)cc1,i,i,i,i,i
O=C(/C=C/c1cccc(Br)c1)c1ccc2c(c1)OCO2,8.3*,i,i,i,i
CCc1cc(CNC(=O)C2CCC(=O)N(Cc3cccc(F)c3)C2)on1 (centres undefined),i,i,i,i,i
O=C(Cc1cccs1)NNC(=S)NC(=O)c1ccccc1,i,i,i,43*,i
Clc1ccc(CNC2CCCC2)c(Cl)c1,i,i,i,i,i
O=C(/C=C/c1ccco1)NC(=S)Nc1nc(-c2ccc(Cl)cc2)cs1,i,i,i,i,i
CCC1=C(OC(=O)N(CC)CC)N2C(=O)OC(=NCCOC)[C@]2(Cc2ccccc2)[C@H]2C1=CC[C@H]1C(=O)NC(=O)[C@H]12,i,i,i,i,i
O=C(NCc1ccccc1)c1cc2ccc(O)cc2oc1=O,i,i,i,i,i
